The nature of series [1]: Toxicity in mouse B16F10 cells assessed as protein content at 25.5 uM incubated for 72 hrs by BCA protein assay. The class given is cell-based. A digest of the protocol:
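Treatment was the same as above: B16F0 cells in DMEM with 5% FBS plus sample in ethanol, with medium and sample renewed after 72 h and cells harvested by trypsin 72 h later. Total cellular protein in the pelleted cells was measured by bicinchoninic acid (BCA) assay and expressed as % of negative control.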

A short description of series [2]: Toxicity in mouse B16F10 cells assessed as cell viability at 25.5 uM incubated for 72 hrs by BCA protein assay. The format is cell-based. The note with it: read-out: Activity.
The next series concerns B16-F10. Put plainly: Potency index, ratio of kojic acid to test compound for inhibition of melanogenesis in mouse B16F10 cells. The class given is functional.
A further series relates to B16-F0. The series can be described thus: Effect on melanogenesis in mouse B16F0 cells assessed as melanin content at 1 mM incubated for 72 hrs. The note with it: B16-F0, 72 h.

The record followed here is ChEMBL document CHEMBL3351255, “Synthesis of dihydroresveratrol glycosides and evaluation of their activity against melanogenesis in B16F0 melanoma cells” (Eur J Med Chem, 2014).

On to `C=CC/C=C\C/C=C\CCCCCCCc1cc(O)cc(O)c1`, for which the Activity in series [1] is given as 98%. In series [2], the viability at 72 h, 25.5 µM came to 102%. For the same compound, in the series on B16-F10, the Ratio worked out at 40.

Consider `O=c1cc(CO)occ1O` [KOJIC ACID], for which the melanin content at 1000 µM with B16-F0 was determined as 79%.
